We go through 3 compounds from ChEMBL document CHEMBL3272249, “Esters of N-tert-butylarterenol. Long-acting new bronchodilators with reduced cardiac effects” (J Med Chem, 1976).

For data set [1], the system named is Canis familiaris. Kind of data set: Bronchodilator activity in dog assessed as degree of inhibition of carbachol or histamine-induced bronchoconstriction at 530 to 1060 mg/kg, it relative to control. It counts as functional, Canis lupus familiaris. The following applies: dose mg/kg 530-1060; route endotracheal. In a few lines:
(§1)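 Anesthetized dogs, trachea cannulated with a nonbreathing valve. Bronchoconstriction induced by iv carbachol (2–4 μg/kg) or histamine diphosphate (20–50 μg/kg) in separate animals, and airway pressure recorded by transducer. Drug stocks were made fresh in distilled water, diluted in saline and kept on ice. Read-out was percent inhibition of control constriction, averaged over at least three dogs per dose at the higher dose. Carbachol and histamine data were combined.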

Data set [2] relates to Canis familiaris. As to the kind of experiment: Bronchodilator activity in dog assessed as time of inhibition of carbachol or histamine-induced bronchoconstriction at 530 to 1060 mg/kg, it relative to control. It counts as functional, Canis lupus familiaris. To be noted: dose mg/kg 530-1060; route endotracheal. In a few lines:
(§2)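 Anesthetized dogs with an airway cannula and a nonbreathing valve. Bronchoconstriction was induced by iv carbachol (2–4 μg/kg) or histamine diphosphate (20–50 μg/kg) and read as change in airway pressure by transducer. Each compound was tested against both agonists in different dogs, and the results were combined and averaged. Effect is % inhibition of control constriction, with at least three dogs per dose. Drugs were dissolved fresh in distilled water, diluted in saline and kept on ice.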

Data set [3] relates to Canis familiaris. Kind of data set: Bronchodilator activity in dog assessed as degree of inhibition of carbachol or histamine-induced bronchoconstriction at 25 to 50 mg/kg, iv relative to control. To be noted: dose mg/kg 25-50. The class given is functional, Canis lupus familiaris. In a few lines: as §1
Data set [4] deals with Canis familiaris. As to the kind of experiment: Bronchodilator activity in dog assessed as time of inhibition of carbachol or histamine-induced bronchoconstriction at 520 to 1040 mg/kg, it relative to control. It counts as functional, Canis lupus familiaris. The following applies: dose mg/kg 520-1040; route endotracheal. A digest of the protocol:
as §2

The test system of data set [5] is Canis familiaris. As to the kind of experiment: Cardiotoxicity in spontaneously respiring dog assessed as degree of increase in heart rate at 520 to 1040 mg/kg, it relative to control. The class given is toxicity, organism-based, Canis lupus familiaris. Details: dose 520-1040 mg/kg, route endotracheal. The following applies: in vivo, inhaled_or_intranasal. In a few lines:
(§3)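 Anesthetized, spontaneously respiring dogs. Heart rate was taken from a lead II EKG, and blood pressure from the right femoral artery by transducer. The increase in heart rate (beats/min) was scored on a graded scale with more than 4 dogs per dose, and its duration was recorded. Drugs were dissolved fresh in distilled water, diluted in physiological saline and kept on ice.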

The test system of data set [6] is Canis familiaris. As to the kind of experiment: Cardiotoxicity in spontaneously respiring dog assessed as time of increase in heart rate at 25 to 50 mg/kg, iv relative to control. It counts as toxicity, organism-based, Canis lupus familiaris. Details: dose 25-50 mg/kg, route intravenous. To be noted: in vivo. In a few lines:
as §3

In data set [7] the test system is Canis familiaris. Kind of data set: Cardiotoxicity in spontaneously respiring dog assessed as degree of increase in heart rate at 25 to 50 mg/kg, iv relative to control. It counts as toxicity, organism-based, Canis lupus familiaris. Details: dose 25-50 mg/kg, route intravenous. The following applies: in vivo. In a few lines:
as §3

Data set [8] relates to Canis familiaris. As to the kind of experiment: Bronchodilator activity in dog assessed as degree of inhibition of carbachol or histamine-induced bronchoconstriction at 520 to 1040 mg/kg, it relative to control. The class given is functional, Canis lupus familiaris. The following applies: dose mg/kg 520-1040; route endotracheal. A digest of the protocol: as §1
Data set [9] deals with Canis familiaris. Kind of data set: Bronchodilator activity in dog assessed as time of inhibition of carbachol or histamine-induced bronchoconstriction at 25 to 50 mg/kg, iv relative to control. It counts as functional, Canis lupus familiaris. The following applies: dose mg/kg 25-50. A digest of the protocol:
(§4)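 Dog airway model: anesthetized, cannulated via a nonbreathing valve, with airway pressure changes recorded after iv carbachol (2–4 μg/kg) or histamine diphosphate (20–50 μg/kg) challenge, each agonist in different animals. Compounds were given iv, intraduodenally or intratracheally from fresh aqueous stocks diluted in saline. Duration (h) of inhibition of induced bronchoconstriction was followed, and the two agonist datasets were pooled.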

The subject of data set [10] is Canis familiaris. Kind of data set: Cardiotoxicity in spontaneously respiring dog assessed as time of increase in heart rate at 520 to 1040 mg/kg, it relative to control. It counts as toxicity, organism-based, Canis lupus familiaris. Details: dose 520-1040 mg/kg, route endotracheal. The following applies: in vivo, inhaled_or_intranasal. A digest of the protocol: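 Anesthetized, spontaneously respiring dogs. Heart rate monitored by lead II EKG, with blood pressure taken from the right femoral artery by pressure transducer and recorded on a polygraph. Drug stocks made fresh in distilled water, diluted in physiological saline and kept on ice. Dosing was iv, id or it as listed. The duration of the heart-rate increase was recorded in h, with more than 4 dogs per dose.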

Data set [11] relates to Canis familiaris. Kind of data set: Bronchodilator activity in dog assessed as time of inhibition of carbachol or histamine-induced bronchoconstriction at 250 to 1000 mg/kg, it relative to control. The class given is functional, Canis lupus familiaris. The following applies: dose mg/kg 250-1000; route endotracheal. In a few lines: as §4
Data set [12] concerns Canis familiaris. Kind of data set: Cardiotoxicity in spontaneously respiring dog assessed as degree of increase in heart rate at 20 to 40 mg/kg, iv relative to control. It counts as toxicity, organism-based, Canis lupus familiaris. The following applies: in vivo. Details: dose 20-40 mg/kg, route intravenous. In a few lines: as §3
The subject of data set [13] is Canis familiaris. As to the kind of experiment: Bronchodilator activity in dog assessed as time of inhibition of carbachol or histamine-induced bronchoconstriction at 20 to 40 mg/kg, iv relative to control. To be noted: dose mg/kg 20-40. It counts as functional, Canis lupus familiaris. A digest of the protocol:
as §4

Data set [14] deals with Canis familiaris. As to the kind of experiment: Bronchodilator activity in dog assessed as degree of inhibition of carbachol or histamine-induced bronchoconstriction at 250 to 1000 mg/kg, it relative to control. It counts as functional, Canis lupus familiaris. To be noted: dose mg/kg 250-1000; route endotracheal. In a few lines:
as §1

Data set [15] relates to Canis familiaris. As to the kind of experiment: Cardiotoxicity in spontaneously respiring dog assessed as time of increase in heart rate at 20 to 40 mg/kg, iv relative to control. It counts as toxicity, organism-based, Canis lupus familiaris. The following applies: in vivo. Details: dose 20-40 mg/kg, route intravenous. A digest of the protocol: as §3
Data set [16] concerns Canis familiaris. As to the kind of experiment: Bronchodilator activity in dog assessed as degree of inhibition of carbachol or histamine-induced bronchoconstriction at 20 to 40 mg/kg, iv relative to control. It counts as functional, Canis lupus familiaris. To be noted: dose mg/kg 20-40. In a few lines: as §1
For data set [17], the system named is Canis familiaris. Kind of data set: Bronchodilator activity in dog assessed as time of inhibition of carbachol or histamine-induced bronchoconstriction at 160 mg/kg, id relative to control. It counts as functional, Canis lupus familiaris. The following applies: route intraduodenal. A digest of the protocol:
as §4

The subject of data set [18] is Canis familiaris. Kind of data set: Cardiotoxicity in spontaneously respiring dog assessed as degree of increase in heart rate at 160 mg/kg, id relative to control. The following applies: in vivo, other. It counts as toxicity, organism-based, Canis lupus familiaris. Details: dose 160 mg/kg, route intraduodenal. In a few lines: as §3
For data set [19], the system named is Canis familiaris. As to the kind of experiment: Cardiotoxicity in spontaneously respiring dog assessed as time of increase in heart rate at 250 to 1000 mg/kg, it relative to control. The class given is toxicity, organism-based, Canis lupus familiaris. Details: dose 250-1000 mg/kg, route endotracheal. The following applies: in vivo, inhaled_or_intranasal. A digest of the protocol:
as §3

For data set [20], the system named is Canis familiaris. Kind of data set: Cardiotoxicity in spontaneously respiring dog assessed as time of increase in heart rate at 160 mg/kg, id relative to control. It counts as toxicity, organism-based, Canis lupus familiaris. Details: dose 160 mg/kg, route intraduodenal. The following applies: in vivo, other. A digest of the protocol:
as §3

In data set [21] the test system is Canis familiaris. As to the kind of experiment: Cardiotoxicity in spontaneously respiring dog assessed as degree of increase in heart rate at 250 to 1000 mg/kg, it relative to control. Details: dose 250-1000 mg/kg, route endotracheal. The following applies: in vivo, inhaled_or_intranasal. The class given is toxicity, organism-based, Canis lupus familiaris. A digest of the protocol:
as §3

The test system of data set [22] is Canis familiaris. As to the kind of experiment: Bronchodilator activity in dog assessed as degree of inhibition of carbachol or histamine-induced bronchoconstriction at 160 mg/kg, id relative to control. The class given is functional. To be noted: Canis lupus familiaris, route intraduodenal. In a few lines:
as §1

Consider `Cc1ccc(CC(=O)Oc2ccc([C@@H](O)CNC(C)(C)C)cc2OC(=O)Cc2ccc(C)cc2)cc1.Cl`, for which the “inhibition (INH)” value in the data set with Canis familiaris [1] was 40%. The Time in the data set with Canis familiaris [2] is 2 h.

With `CC(=O)Oc1cc([C@@H](O)CNC(C)(C)C)ccc1OC(=O)c1ccc(C)cc1.CS(=O)(=O)O`, the “inhibition (INH)” value in the data set with Canis familiaris [3] and in the data set on Canis familiaris [8] was more than 70% each time. In addition, the Time with Canis familiaris [4] was more than 1 h; with Canis familiaris [6], less than 0.5 h; with Canis familiaris [9], less than 1 h; in the data set with Canis familiaris [10], less than 1 h. Moreover, the Activity in the data set on Canis familiaris [5] was determined as 5%; with Canis familiaris [7], 40%.

The inhibition in vivo is the relative decrease from the control value, in per cent. Turning to `COc1ccc(C(=O)Oc2ccc([C@@H](O)CNC(C)(C)C)cc2OC(C)=O)cc1.CS(=O)(=O)O`, the Time in the data set with Canis familiaris [11] is more than 6 h; in the data set with Canis familiaris [13], more than 4 h; in the data set with Canis familiaris [15], 2 h; in the data set on Canis familiaris [17] it was more than 5 h; with Canis familiaris [19], less than 1 h; in the data set on Canis familiaris [20], less than 3 h. The Activity was 20% in the data set with Canis familiaris [12], 20% in the data set with Canis familiaris [18] and 5% with Canis familiaris [21]. In addition, the “inhibition (INH)” value in the data set with Canis familiaris [14] and with Canis familiaris [16] was more than 70% throughout. Moreover, in the data set on Canis familiaris [22], the inhibition in vivo at 160 mg/kg is more than 70%.
